This is an account of results in ChEMBL document CHEMBL1165965, “Synthesis and structure-activity relationships of 1,2,3,4-tetrahydropyrido[2,3-b]pyrazines as potent and selective inhibitors of the anaplastic lymphoma kinase” (Bioorg Med Chem, 2010).

Assay [1] addresses RAF proto-oncogene serine/threonine-protein kinase (Homo sapiens) (UniProt P04049). The assay is described as follows: Inhibition of RAF1 at 1 uM.
Assay [2] has as its system Tyrosine-protein kinase ABL1 (Homo sapiens), P00519 [Y253F]. The assay is described as follows: Inhibition of ABL1 Y253F mutant at 1 uM. A digest of the protocol:
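Ambit KINOMEscan screen at a single concentration across a 250–400 kinase panel, recorded as percent inhibition. Selectivity was expressed as S(90), the fraction of kinases inhibited >90%.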

For assay [3], the target named is T1, Interleukin-1 receptor-associated kinase 3 (Homo sapiens) (UniProt Q9Y616).
T1 sequence (whole entry): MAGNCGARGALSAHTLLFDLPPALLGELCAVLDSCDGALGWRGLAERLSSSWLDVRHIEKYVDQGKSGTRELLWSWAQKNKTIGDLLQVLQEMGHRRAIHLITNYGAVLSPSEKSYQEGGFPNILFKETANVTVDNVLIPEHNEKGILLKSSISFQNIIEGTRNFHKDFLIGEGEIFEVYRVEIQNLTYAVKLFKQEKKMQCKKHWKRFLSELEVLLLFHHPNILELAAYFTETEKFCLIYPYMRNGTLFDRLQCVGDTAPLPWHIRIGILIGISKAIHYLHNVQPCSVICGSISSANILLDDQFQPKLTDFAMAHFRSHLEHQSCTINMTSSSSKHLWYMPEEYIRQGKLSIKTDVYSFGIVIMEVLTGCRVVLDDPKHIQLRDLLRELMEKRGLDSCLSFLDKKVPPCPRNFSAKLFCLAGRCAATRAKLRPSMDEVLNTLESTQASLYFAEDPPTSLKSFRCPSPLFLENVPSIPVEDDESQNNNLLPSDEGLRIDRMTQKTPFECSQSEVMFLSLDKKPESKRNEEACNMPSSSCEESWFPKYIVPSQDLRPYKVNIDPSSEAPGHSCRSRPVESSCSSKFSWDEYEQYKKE
The assay is described as follows: Inhibition of IRAK3 at 1 uM. In short, it runs like this:
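Single-concentration screen on the Ambit KINOMEscan platform, run against a panel of 250–400 kinases. Per-kinase inhibition was also summarized as S(90), the fraction of kinases inhibited by more than 90%.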

The target in assay [4] is T2, Hormonally up-regulated neu tumor-associated kinase (Homo sapiens) (UniProt P57058).
T2 sequence (whole entry): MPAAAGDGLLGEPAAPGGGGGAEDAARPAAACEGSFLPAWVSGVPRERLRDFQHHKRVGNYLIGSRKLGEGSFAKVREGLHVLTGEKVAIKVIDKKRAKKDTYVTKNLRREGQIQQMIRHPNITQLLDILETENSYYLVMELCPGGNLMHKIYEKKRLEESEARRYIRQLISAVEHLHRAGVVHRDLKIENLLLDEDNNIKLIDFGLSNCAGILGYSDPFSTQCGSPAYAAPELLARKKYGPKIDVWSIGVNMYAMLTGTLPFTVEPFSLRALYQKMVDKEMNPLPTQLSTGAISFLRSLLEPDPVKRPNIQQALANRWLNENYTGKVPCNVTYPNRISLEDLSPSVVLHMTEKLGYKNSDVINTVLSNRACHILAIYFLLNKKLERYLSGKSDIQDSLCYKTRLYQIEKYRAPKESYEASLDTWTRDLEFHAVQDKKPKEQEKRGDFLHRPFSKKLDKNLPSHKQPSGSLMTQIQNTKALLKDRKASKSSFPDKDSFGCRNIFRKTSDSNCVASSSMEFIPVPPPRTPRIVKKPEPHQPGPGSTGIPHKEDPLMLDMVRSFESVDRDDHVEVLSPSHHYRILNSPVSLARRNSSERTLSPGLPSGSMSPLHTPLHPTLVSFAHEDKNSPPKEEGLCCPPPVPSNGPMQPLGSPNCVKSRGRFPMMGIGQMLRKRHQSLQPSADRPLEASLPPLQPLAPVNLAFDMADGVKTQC
The assay is described as follows: Inhibition of HUNK at 1 uM.

For assay [5], the target named is T3, Mitogen-activated protein kinase kinase kinase 13 (Homo sapiens) (UniProt O43283).
T3 sequence (whole entry): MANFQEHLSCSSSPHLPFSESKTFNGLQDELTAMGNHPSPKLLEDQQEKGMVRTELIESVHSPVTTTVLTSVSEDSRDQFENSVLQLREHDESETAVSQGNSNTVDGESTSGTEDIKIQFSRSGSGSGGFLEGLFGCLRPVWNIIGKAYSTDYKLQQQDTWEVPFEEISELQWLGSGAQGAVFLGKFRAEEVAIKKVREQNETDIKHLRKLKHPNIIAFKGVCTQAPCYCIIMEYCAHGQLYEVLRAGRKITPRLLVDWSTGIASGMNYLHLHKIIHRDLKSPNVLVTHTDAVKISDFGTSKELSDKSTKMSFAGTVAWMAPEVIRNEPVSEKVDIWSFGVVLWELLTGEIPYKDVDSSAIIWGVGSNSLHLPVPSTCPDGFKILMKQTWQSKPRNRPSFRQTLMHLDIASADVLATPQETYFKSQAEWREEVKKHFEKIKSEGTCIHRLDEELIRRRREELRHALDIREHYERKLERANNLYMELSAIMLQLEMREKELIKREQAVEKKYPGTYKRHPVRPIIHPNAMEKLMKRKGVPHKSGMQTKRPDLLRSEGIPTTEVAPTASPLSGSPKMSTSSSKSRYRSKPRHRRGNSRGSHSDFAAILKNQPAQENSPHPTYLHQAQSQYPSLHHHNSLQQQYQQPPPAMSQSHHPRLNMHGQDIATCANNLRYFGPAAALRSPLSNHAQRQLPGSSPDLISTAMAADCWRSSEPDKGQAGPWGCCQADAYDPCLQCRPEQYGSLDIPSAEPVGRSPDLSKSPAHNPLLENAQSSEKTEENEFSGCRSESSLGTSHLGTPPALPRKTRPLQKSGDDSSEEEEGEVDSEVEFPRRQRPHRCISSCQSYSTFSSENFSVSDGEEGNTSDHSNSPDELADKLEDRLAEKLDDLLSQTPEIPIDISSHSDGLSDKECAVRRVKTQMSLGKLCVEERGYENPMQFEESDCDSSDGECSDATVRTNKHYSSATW
Description: Inhibition of LZK at 1 uM.

The target in assay [6] is Cyclin-dependent kinase 19 (Homo sapiens) (UniProt Q9BWU1). The assay is described as follows: Inhibition of CDK11 at 1 uM.
In assay [7] the target is Cyclin-dependent kinase 18 (Homo sapiens) (UniProt Q07002). The assay is described as follows: Inhibition of PCTK3 at 1 uM.
For assay [8], the system named is Hepatocyte growth factor receptor (Homo sapiens), P08581 [Y1235D]. The assay is described as follows: Inhibition of MET Y1235D mutant at 1 uM.
In assay [9] the test system is Phosphatidylinositol 4,5-bisphosphate 3-kinase catalytic subunit alpha isoform (Homo sapiens), P42336 [E545K]. The assay is described as follows: Inhibition of PIK3CA E545K mutant at 1 uM.

Where only a bound is given, the exact number is not on record here.

Sequence of RAF proto-oncogene serine/threonine-protein kinase (Homo sapiens) (P04049 whole entry): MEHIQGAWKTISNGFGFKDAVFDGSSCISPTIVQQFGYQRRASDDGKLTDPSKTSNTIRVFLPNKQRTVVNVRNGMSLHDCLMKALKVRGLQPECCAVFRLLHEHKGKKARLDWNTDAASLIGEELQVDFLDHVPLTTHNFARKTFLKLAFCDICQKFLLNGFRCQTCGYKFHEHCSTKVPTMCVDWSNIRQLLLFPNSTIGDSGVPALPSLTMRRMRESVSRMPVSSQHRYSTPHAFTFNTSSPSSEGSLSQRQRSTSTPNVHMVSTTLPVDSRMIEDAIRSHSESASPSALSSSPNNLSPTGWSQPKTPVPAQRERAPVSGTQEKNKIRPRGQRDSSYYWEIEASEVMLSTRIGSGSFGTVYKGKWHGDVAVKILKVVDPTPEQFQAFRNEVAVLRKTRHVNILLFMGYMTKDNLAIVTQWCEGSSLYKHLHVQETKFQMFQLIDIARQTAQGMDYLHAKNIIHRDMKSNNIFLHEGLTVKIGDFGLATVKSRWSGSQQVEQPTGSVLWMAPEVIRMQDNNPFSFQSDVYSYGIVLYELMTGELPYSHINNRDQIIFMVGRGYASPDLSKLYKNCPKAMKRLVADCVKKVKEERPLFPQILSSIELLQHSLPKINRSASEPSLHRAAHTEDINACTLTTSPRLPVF
Sequence of Phosphatidylinositol 4,5-bisphosphate 3-kinase catalytic subunit alpha isoform (Homo sapiens), P42336 [E545K] (P42336 whole entry E545K, canonical isoform): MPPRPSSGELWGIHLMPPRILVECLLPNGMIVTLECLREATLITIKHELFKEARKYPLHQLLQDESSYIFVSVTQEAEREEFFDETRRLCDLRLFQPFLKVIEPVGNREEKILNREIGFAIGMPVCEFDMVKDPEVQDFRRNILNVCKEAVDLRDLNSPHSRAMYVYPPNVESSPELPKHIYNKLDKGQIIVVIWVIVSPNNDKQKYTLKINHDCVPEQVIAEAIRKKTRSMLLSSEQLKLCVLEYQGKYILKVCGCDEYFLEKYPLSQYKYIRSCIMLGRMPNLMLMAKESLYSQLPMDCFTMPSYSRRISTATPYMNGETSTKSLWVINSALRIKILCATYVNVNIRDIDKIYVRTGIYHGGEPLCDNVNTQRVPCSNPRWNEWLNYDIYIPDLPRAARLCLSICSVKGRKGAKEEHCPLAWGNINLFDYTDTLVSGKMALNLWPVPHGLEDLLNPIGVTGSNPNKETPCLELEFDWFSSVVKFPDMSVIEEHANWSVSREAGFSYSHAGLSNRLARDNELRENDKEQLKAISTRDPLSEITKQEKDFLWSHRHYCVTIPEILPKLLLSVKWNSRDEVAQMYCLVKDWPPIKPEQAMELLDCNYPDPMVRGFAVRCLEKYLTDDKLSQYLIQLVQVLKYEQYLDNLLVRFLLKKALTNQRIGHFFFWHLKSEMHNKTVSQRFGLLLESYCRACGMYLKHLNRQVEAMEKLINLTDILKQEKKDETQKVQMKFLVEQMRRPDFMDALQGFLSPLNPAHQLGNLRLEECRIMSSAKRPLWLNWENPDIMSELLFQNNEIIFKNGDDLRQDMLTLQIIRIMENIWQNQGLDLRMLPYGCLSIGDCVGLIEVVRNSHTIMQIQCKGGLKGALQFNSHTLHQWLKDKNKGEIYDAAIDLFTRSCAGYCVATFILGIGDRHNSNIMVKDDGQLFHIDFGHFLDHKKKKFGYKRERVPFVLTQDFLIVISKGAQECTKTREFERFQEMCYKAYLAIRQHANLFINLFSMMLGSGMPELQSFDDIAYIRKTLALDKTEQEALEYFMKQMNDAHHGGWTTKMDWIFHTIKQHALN
Sequence of Cyclin-dependent kinase 19 (Homo sapiens) (Q9BWU1 whole entry): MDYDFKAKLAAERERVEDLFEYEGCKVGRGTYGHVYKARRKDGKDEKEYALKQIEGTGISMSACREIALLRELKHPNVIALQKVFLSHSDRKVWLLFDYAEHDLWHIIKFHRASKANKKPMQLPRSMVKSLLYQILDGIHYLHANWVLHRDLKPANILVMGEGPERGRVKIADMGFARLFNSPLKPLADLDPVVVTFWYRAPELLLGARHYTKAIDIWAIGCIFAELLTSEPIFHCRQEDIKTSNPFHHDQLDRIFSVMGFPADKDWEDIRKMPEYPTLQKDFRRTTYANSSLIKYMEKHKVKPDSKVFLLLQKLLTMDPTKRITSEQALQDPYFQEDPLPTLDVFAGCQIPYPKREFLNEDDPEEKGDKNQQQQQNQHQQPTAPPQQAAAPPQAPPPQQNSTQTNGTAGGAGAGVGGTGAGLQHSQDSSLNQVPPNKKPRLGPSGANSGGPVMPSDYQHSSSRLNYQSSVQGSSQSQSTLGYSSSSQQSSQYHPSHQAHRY
Sequence of Cyclin-dependent kinase 18 (Homo sapiens) (Q07002 whole entry): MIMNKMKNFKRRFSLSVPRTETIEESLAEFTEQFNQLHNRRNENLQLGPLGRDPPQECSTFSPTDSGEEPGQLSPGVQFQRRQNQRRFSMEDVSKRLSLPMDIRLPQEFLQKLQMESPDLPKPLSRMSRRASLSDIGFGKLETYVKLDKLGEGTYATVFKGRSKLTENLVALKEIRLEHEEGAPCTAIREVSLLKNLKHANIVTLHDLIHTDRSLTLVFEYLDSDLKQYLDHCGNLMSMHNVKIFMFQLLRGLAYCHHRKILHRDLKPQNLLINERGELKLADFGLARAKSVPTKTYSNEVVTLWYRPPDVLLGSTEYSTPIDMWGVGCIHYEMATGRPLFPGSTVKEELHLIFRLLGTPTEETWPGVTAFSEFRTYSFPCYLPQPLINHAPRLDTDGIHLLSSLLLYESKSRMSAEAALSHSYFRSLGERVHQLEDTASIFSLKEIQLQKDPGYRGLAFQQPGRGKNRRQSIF
Sequence of Hepatocyte growth factor receptor (Homo sapiens), P08581 [Y1235D] (P08581 whole entry Y1235D, canonical isoform): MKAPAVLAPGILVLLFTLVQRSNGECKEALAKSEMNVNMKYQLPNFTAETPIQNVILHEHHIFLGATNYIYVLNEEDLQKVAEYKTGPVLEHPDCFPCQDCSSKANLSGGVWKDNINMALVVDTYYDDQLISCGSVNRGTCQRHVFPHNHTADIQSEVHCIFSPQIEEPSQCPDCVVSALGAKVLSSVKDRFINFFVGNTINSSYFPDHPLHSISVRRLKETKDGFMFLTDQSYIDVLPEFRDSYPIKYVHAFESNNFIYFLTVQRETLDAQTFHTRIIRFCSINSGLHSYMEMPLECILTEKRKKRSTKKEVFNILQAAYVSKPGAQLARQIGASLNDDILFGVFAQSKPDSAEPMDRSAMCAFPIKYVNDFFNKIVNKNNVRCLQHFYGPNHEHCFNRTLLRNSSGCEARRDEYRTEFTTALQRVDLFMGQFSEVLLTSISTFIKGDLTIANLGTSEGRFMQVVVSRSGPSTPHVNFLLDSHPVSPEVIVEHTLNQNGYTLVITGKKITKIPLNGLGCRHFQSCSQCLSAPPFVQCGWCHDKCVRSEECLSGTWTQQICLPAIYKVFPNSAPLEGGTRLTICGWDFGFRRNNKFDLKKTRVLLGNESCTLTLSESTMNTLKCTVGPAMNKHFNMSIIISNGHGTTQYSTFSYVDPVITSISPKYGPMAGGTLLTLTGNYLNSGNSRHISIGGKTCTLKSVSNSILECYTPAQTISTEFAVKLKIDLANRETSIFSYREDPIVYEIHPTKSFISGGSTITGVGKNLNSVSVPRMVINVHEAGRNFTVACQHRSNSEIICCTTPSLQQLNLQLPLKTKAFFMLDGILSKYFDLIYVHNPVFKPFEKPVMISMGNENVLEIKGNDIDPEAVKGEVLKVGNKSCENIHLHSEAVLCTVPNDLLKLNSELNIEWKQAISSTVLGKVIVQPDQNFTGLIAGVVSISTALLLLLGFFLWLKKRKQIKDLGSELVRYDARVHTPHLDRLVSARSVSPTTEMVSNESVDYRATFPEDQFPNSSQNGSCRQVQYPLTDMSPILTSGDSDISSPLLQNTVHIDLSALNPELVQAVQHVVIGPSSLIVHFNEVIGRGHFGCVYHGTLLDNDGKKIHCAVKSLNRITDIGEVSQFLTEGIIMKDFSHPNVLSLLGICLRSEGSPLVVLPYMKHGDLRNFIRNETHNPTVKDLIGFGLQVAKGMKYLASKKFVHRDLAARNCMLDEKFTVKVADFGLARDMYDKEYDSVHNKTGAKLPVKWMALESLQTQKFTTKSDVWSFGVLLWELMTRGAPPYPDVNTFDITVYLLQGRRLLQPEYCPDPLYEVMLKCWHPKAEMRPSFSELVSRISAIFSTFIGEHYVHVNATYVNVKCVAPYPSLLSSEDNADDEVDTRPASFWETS

With `O=C(c1ccc(-c2cnc3c(c2)N(Cc2cc(Cl)ccc2C(F)(F)F)CCN3)cc1)N1CCCCC1`, the inhibition in [1], in [2] and in [3] was under 50% each time.

With `CN1CCN(c2ccc(-c3cnc4c(c3)N(Cc3c(F)ccc(F)c3Cl)CCN4)cn2)CC1`, the inhibition (commonly the relative decrease from the control value, in per cent) is under 50% in [1]; 82% in assay [2]; under 50% in assay [4]; under 50% in assay [5]; under 50% in assay [6]; under 50% in assay [3]. Also, the results for the inhibition in [7], in [8] and in [9] were under 50%, 71% and under 50%, respectively.

As for `COC1CCN(C(=O)c2ccc(-c3cnc4c(c3)N(Cc3cc(Cl)ccc3C(F)(F)F)CCN4)cc2)CC1`, the inhibition in assay [1], in assay [2] and in assay [3] was under 50% in each case.

In the case of `O=C(O)c1ccc(-c2cnc3c(c2)N(Cc2cc(Cl)ccc2C(F)(F)F)CCN3)cc1`, the inhibition in assay [1] and in assay [3] was under 50% in each case.

Turning to `FC(F)(F)c1ccc(Cl)cc1CN1CCNc2ncc(-c3ccnc(N4CCNCC4)c3)cc21`, the inhibition in [1] is under 50%; in assay [2], under 50%; in [4], under 50%; in assay [5] it was under 50%; in [6], under 50%; in [3], 74%. Besides, the inhibition is under 50% in [7], 75% in [8] and under 50% in assay [9].

Regarding `CN1CCN(c2ccc(-c3cnc4c(c3)N(Cc3cc(Cl)ccc3Cl)CCN4)cn2)CC1`, the inhibition in assay [1], in assay [2], in [4], in assay [5], in assay [6] and in assay [3] was under 50% each time. The inhibition in assay [7], in assay [8] and in assay [9] was under 50% throughout.

Take `O=C(c1ccc(-c2cnc3c(c2)N(Cc2cc(Cl)ccc2C(F)(F)F)CCN3)cc1)N1CCC(N2CCCC2)CC1`: the inhibition in assay [1], in assay [2] and in assay [3] was under 50% each time.

As to `CN1CCN(c2ccc(-c3cnc4c(c3)N(Cc3cc(Cl)ccc3C(F)(F)F)CCN4)cn2)CC1`, the inhibition in assay [1], in assay [2], in assay [4], in assay [5], in [6] and in assay [3] was under 50% each time. The inhibition in [7], in [8] and in assay [9] was under 50% each time.

Take `CC(=O)N1CCN(c2cc(-c3cnc4c(c3)N(Cc3cc(Cl)ccc3C(F)(F)F)CCN4)ccn2)CC1`: the inhibition in [1], in [2], in [4], in assay [5], in assay [6] and in [3] was under 50% each time. Moreover, the inhibition is under 50% in [7], 67% in [8] and under 50% in [9].

In the case of `CN1CCN(c2ccc(-c3cnc4c(c3)N(Cc3cc(F)ccc3F)CCN4)cn2)CC1`, the inhibition in assay [1], in assay [2], in assay [4], in assay [5], in assay [6] and in assay [3] was under 50% throughout. The inhibition in assay [7], in assay [8] and in assay [9] was under 50% in each case.
